Compound activity as filed in PubChem.
Shown are actives, neighbours in structure and some others; about 3.7% of the full set was active somewhere.
TAAR1 antag: antagonists of human TAAR1; Q96RJ0; CHO RD-HGA16 TAAR1, Fluo-8 calcium fluorescence, antagonist; inhibition, % at 3 µM; 1.5% of 360,000 active;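 active = inhibition above a per-plate cutoff, the mean inhibition of test compounds on that plate plus 3 SD, cut at about 49% in these data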;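 also: 0% = DMSO plus EC80 beta-PEA response and 100% = DMSO alone without agonist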
Target sequence (Q96RJ0 whole entry, looked up): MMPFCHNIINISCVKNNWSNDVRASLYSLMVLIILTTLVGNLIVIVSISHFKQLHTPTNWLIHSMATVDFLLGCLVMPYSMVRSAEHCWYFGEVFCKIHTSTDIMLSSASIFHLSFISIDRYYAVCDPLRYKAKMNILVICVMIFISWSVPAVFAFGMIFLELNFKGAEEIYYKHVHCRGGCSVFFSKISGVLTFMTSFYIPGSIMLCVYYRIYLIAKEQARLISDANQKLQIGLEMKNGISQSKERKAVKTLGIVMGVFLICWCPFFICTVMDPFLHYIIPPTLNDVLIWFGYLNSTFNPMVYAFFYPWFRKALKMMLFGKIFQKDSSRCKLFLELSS
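Test system: CHO RD-HGA16 cells bearing hTAAR1 | Reagent: β-PEA, EC80 | Compound dosing: 3 µM, single point | Schedule: Dye loading 75 min at 37 °C, then 30 min room temperature | Signal: Calcium fluorescence with Fluo-8 | Evaluation: Percent inhibition of PEA-evoked calcium signal, max/basal emission ratio | Control set: DMSO-only wells and EC80 β-PEA-stimulated wells | Repeats: Singlicate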
TAAR1 ag: human TAAR1 agonism; Q96RJ0; CHO RD-HGA16 TAAR1, Fluo-8 calcium fluorescence; vehicle wells 0%, saturating PEA agonist 100%; activation, % at 3 µM; 0.99% of 360,000 active; AID 624467;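 active = activation above the mean activation of all test compounds in the run plus 3 SD, cut at about 38% in these data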
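Repeats: no replicates (n 1) | Material: CHO-derived RD-HGA16 cells with stable Gα16 and human TAAR1 | Technique: Kinetic Fluo-8 calcium fluorescence | Schedule: 17-24 h seeding, 75 min 37 °C dye, 30 min RT | Evaluation: % activation from peak over basal fluorescence ratio, DMSO-to-PEA scaled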
HCV core dimer: HCV core protein dimerization inhibition. 0.33% of 300,000 active. TR-FRET GST/Flag-core106 dimerization, 1536-well. inhibition, % at 5 µM;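 active = inhibition above the mean of all tested compounds plus 3 SD, set per screening campaign, cut at about 45% in these data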
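System: GST/Flag-tagged HCV core106 proteins. Incubation: compound-protein-antibody incubation 4 h at 22.5 °C. Technique: HTRF with 340 nm excitation, 617/671 nm emission. Medium: KF-containing HEPES buffer, pH 7.45, DTT, CHAPS, BSA. Read-out: inhibition (%) from 671 over 617 nm ratio. Also added: Eu(K)-anti-GST 90 ng/mL plus XL665-anti-Flag 1 µg/mL.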
HCV NS3 hel inh: blocks Hepatitis C virus NS3 helicase unwinding; NS3 helicase DNA unwinding, Cy5 molecular beacon fluorescence; inhibition, % at 10.9 µM; 0.56% of 290,000 active;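 active = inhibition above the mean of all tested compounds plus 3 SD, set per campaign, cut at about 35% in these data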;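 also: 0% = DMSO wells and 100% = thioflavine S control wells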
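Compound dosing – single dose, 10.9 µM nominal final, DMSO 0.8% final · System – NS3 helicase fragment of HCV · Buffer or medium – MOPS pH 6.5, MgCl2, DTT, Tween20, BSA · Signal – Cy5 beacon fluorescence read at start and 1 h · Also added – annealed dual-labelled DNA beacon duplex, ATP-started · Schedule – 1 h at 25 °C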
rCAG RNA binder: binds r(CAG) RNA repeats | r(CAG) RNA repeat, TO-PRO-1 dye displacement fluorescence | inhibition, % at 3 µM | 1.3% of 370,000 active | AID 651821;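 active = inhibition above the plate cutoff, the mean of all test compounds on that plate plus 3 SD, cut at about 35% in these data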;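 also: 0% = DMSO alone and 100% = 100 µM mitoxantrone as full dye displacement; higher means more dye released from RNA so lower well fluorescence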
NS3 helicase cf: confirmation of Hepatitis C virus NS3 helicase inhibitors. shares compounds with HCV NS3 hel inh. NS3 helicase DNA unwinding, Cy5 molecular beacon fluorescence. inhibition, % at 10.9 µM. 31% of 1,600 active. AID 1943;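 active = inhibition above the mean of all tested compounds plus 3 SD, cutoff set per campaign, cut at about 36% in these data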
FID counter trip: displaces DNA intercalator in HCV helicase counter-screen; shares compounds with HCV NS3 hel inh; DNA fluorescent intercalator displacement, fluorescence; inhibition, % at 7.9 µM; 4% of 1,600 active; in the data active = inhibition above about 37%;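 also: 0% = vehicle and 100% = reference compound; higher means more displacement of ethidium bromide from the DNA hairpin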
DNA FID DR: DNA intercalator displacement in dose response | shares compounds with HCV NS3 hel inh | fluorescent intercalator displacement from DNA, fluorescence | IC50, µM | 120 tested, under 10 active; call rule not given here
Numbers without * were called inactive; i = inactive; · = no result shown.

SMILES	TAAR1 antag	TAAR1 ag	HCV core dimer	HCV NS3 hel inh	rCAG RNA binder	NS3 helicase cf	FID counter trip	others
O=c1[nH]c(=O)n(Cc2ccco2)c2c1C(C(F)(F)F)(C(F)(F)F)N=C(CCc1ccccc1)N2	45	21	5	10	-4	·	·
COc1ccccc1N1C(=N)S/C(=C\c2ccc(-c3ccccc3C(=O)O)o2)C1=O	4	4	-13	41*	4	40*	-19
CC(C)C(C(=O)O)N1C(=O)/C(=C/C=C/c2ccco2)SC1=S (configuration not stated)	·	·	57*	44*	·	78*	18
CC(C)c1onc(C(=O)N(C)Cc2ccccc2)c1[N+](=O)[O-]	-16	1	0	-3	1	·	·
Cc1cccc(C(=O)OCc2cc(=O)oc3c(C)c(C)ccc23)c1O	·	·	-11	37*	·	-11	14
COc1ccccc1CCn1cnc(-c2ccccc2OC)c1CC(C)C	7	34	·	·	1	·	·
COc1ccc(S[C@]2(C(=O)N3CCCC3)CC(=O)N(c3ccc4c(ccn4C)c3)[C@@H]2c2ccc(OC)cc2)cc1	·	·	·	·	15	·	·
CCOC(=O)C1CCN(Cc2nc3ccc([N+](=O)[O-])cc3c(=O)n2-c2ccc(OC)cc2OC)CC1	-18	0	14	0	6	·	·
CSCC[C@H](NC(=O)COc1cc2c(c3oc(=O)c(C)c(C)c13)CCC(C)(C)O2)C(=O)O	-12	0	3	15	30	·	·
COc1cc(/C=C2\C(=O)N(c3ccc(S(N)(=O)=O)cc3)N=C2C)ccc1OC(=O)c1ccco1	10	-1	7	14	11	·	·
C=CCN1C(=O)/C(=c2\sc3nc(=O)c(Cc4ccc(OC)c(OC)c4)nn3c2=O)c2ccccc21	5	-1	4	46*	14	-2	-4
O=C(NCCNc1ccc(Cl)cc1[N+](=O)[O-])c1ccccc1F	3	3	1	41*	-1	1	14
COCCCn1c(=O)/c(=C\c2ccccc2OC(F)F)s/c1=C(/C#N)C(=O)NC(C)C	-7	1	-1	-16	1	·	·
CCOC(=O)CN1C(=O)S/C(=C\c2ccc(-c3cccc(C(=O)O)c3C)o2)C1=O	-21	1	-3	·	9	·	·
Cn1cccc1CC(=O)NNC(=O)Nc1cccc(Cl)c1	-9	9	1	38*	17	-15	25
CCOc1ccc(CCNC(=O)CN2C(=O)c3cccnc3Oc3ccc(C)cc32)cc1OCC	25	1	-1	-3	1	·	·
Cc1ccc(S(=O)(=O)NN2C(=O)/C(=C/c3ccc(C(=O)O)cc3)SC2=S)cc1	1	0	4	37*	18	-19	-7
C=CCNC(=O)CSc1nnc(-c2ccc(S(=O)(=O)N3CCCC3)cc2)n1C	-16	2	-10	47*	-3	-14	5
N#CCSc1nc2sccc2c(=O)n1-c1ccccc1	11	-3	21	37*	6	-16	6
CCOC(=O)C1CCCN(C(=O)/C(=C/c2ccco2)NC(=O)c2ccccc2)C1 (configuration not stated)	9	18	6	45*	2	-16	-37
O=C(Cc1ccccc1)Nc1cccc(S(=O)(=O)N2CCCCCC2)c1	7	4	·	·	5	·	·
O=[N+]([O-])c1cc([N+](=O)[O-])c2cc3ccccc3nc2c1	-4	2	-7	36*	6	-5	31
CCc1ccc(/C=C2\Oc3cc(OC(=O)N4CCOCC4)ccc3C2=O)cc1	-13	1	6	47*	0	-6	-17
C[C@@H]1NC(=O)[C@H]2C[C@@]3(c4ccccc4)c4ccccc4N[C@H]3N2C1=O	·	·	·	·	6	·	·
CCOc1ccc(N=C2NN=C(c3cc(C)n(CC4CCCO4)c3C)CS2)cc1 (configuration not stated)	-8	1	19	41*	11	17	12
SMILES	TAAR1 antag	TAAR1 ag	HCV core dimer	HCV NS3 hel inh	rCAG RNA binder	NS3 helicase cf	FID counter trip	others
O=C(Nc1ccc(F)cc1)OCc1cn(Cc2cccc(F)c2)nn1	·	·	·	·	3	·	·
COc1ccc(N2CC(C(=O)NCc3ccccc3)CC2=O)cc1 (configuration not stated)	0	7	-3	10	0	·	·
O=C(O)CSc1cc(NS(=O)(=O)c2ccc(Cl)cc2)c2ccccc2c1O	0	2	-12	43*	37*	50*	45*
CCOC(=O)c1ccccc1OCc1cc(/C=N/n2cnnc2)ccc1OC	38	13	2	4	0	·	·
CCn1c(=O)c(CCC(=O)NCC2CCCO2)c(C)c2c(C)nn(-c3ccc(C)cc3)c21 (configuration not stated)	-24	0	-12	37*	2	-16	-44
O=S(=O)(c1cccs1)N1CCC(c2cn3ccccc3n2)CC1	·	·	·	·	7	·	·
Cc1ccc(/C=C/C(=O)c2ccccc(=O)c2O)cc1C	-4	1	11	40*	29	85*	17	DNA FID DR=>79
NC(=O)c1cccc(Nc2nc(C(N)Cc3ccc(C(F)(F)F)cc3)cs2)n1 (configuration not stated)	-17	12	·	·	13	·	·
COc1cc(CNC(=O)Nc2nc(C(N)Cc3ccc(Cl)cc3)cs2)cc(OC)c1OC (configuration not stated)	22	11	·	·	10	·	·
COc1ccc(/C=C/c2nc3ccccc3c(=O)n2-c2cccc(C(=O)O)c2)cc1	-11	6	-5	41*	26	6	-39
Cc1ccc(CC(=O)O/N=C(\N)Cc2ccc([N+](=O)[O-])cc2)cc1	1	4	9	38*	0	-5	2
CCOC(=O)c1c(NC(=O)CSc2nc3c(c(=O)n(C)c(=O)n3C)n2C(C)C)sc(C)c1C	7	-3	-3	-8	-3	·	·
C/C(=N\NC(=O)COc1ccccc1-c1ccccc1)c1ccccn1	12	5	0	-7	1	·	·
Fc1ccc(NC(=S)Nc2cccc3ccccc23)cc1F	16	8	2	44*	3	10	6
COC/C=C/C1=CC2=CC(=O)C(C)(OC(=O)c3cnc4ccccc4n3)C(=O)C2=CN1c1ccc(CO)cc1 (configuration not stated)	·	·	56*	50*	·	42*	22
CSc1nnc(-c2ccco2)c(-c2ccco2)n1	7	6	16	37*	23	25	14
N#CC1=C(N)Oc2c(O)cc3ccccc3c2C1c1ccsc1 (configuration not stated)	-24	8	18	38*	25	-10	19
CNc1ccccc1C(C)(C)c1cc(-c2ccco2)n[nH]1	19	2	-5	41*	4	-9	-27
COC(=O)C1CN(Cc2ccc(Cl)cc2)CCS(=O)(=O)N1Cc1cn(Cc2ccc(F)cc2)nn1 (configuration not stated)	·	·	·	·	-1	·	·
COC/C=C/C1=CC2=CC(=O)C(C)(OC(=O)c3cnc4ccccc4n3)C(=O)C2=CN1C1CCCCC1 (configuration not stated)	·	·	25	38*	·	10	-13
CCc1c(C)c2cc(Cl)c(O)c(CN(CC)CC)c2oc1=O	-18	2	1	49*	2	-12	1
CCOc1nc(Nc2ccc(Cl)cc2)nc(OCC)n1	-15	-4	-1	-4	-2	·	·
